Measured values reported in ChEMBL document CHEMBL4024711, “Design, synthesis and biological evaluation of novel nitric oxide-donating protoberberine derivatives as antitumor agents” (Eur J Med Chem, 2017).
Active and inactive are the calls of the source. No cut-off for these calls is given here.

Legend:
[1] = system: HepG2; assay: Cytotoxicity against human HepG2 cells after 72 hrs by MTT assay; format: functional, cell-based; conditions: HepG2, 72 h
Outline: (§1)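 MTT assay. Cells were plated and grown 24 h at 37 °C, 5% CO2, then exposed to compound in medium with 0.1% DMSO for 72 h. MTT (5 mg/mL in PBS) was added for 4 h and absorbance read at 490 nm. IC50 was taken from dose-response curves; at least three independent experiments.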

[2] = Induction of NO release assessed as nitrite formation in PBS at 100 uM up to 300 mins by Griess assay
Outline: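 Compound at 100 μM was incubated at 37 °C in PBS, pH 7.4, containing 2% DMSO and 5.0 mM L-cysteine, in acellular or HepG2 cell lysates, and sampled over time. Samples were mixed with Griess reagent at 37 °C for 15 min and read at 540 nm. Nitrite was quantified against a sodium nitrite standard curve, in triplicate.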

[3] = system: HL-60; assay: Cytotoxicity against human HL60 cells after 72 hrs by MTT assay; format: functional, cell-based; conditions: HL-60, 72 h; outline: as §1
[4] = system: HepG2; assay: Induction of apoptosis in human HepG2 cells assessed as late apoptotic cells at 0.5 uM after 72 hrs by Annexin V-APC/7-AAD staining based flow cytometric method (reference value: 0.51%); format: functional
[5] = system: HepG2; assay: Induction of apoptosis in human HepG2 cells assessed as late apoptotic cells at 2 uM after 72 hrs by Annexin V-APC/7-AAD staining based flow cytometric method (reference value: 0.51%); format: functional
[6] = system: HepG2; assay: Cell cycle arrest in human HepG2 cells assessed as accumulation at G1 phase at 1 uM after 72 hrs by propidium iodide staining based flow cytometric method (reference value: 56.77%); format: functional
Outline: (§2)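 HepG2 cells were seeded and grown 24 h at 37 °C, 5% CO2. They were then exposed to 0, 0.5, 1 or 2 μM for 72 h, fixed in 70% ethanol at 4 °C for 12 h, and stained with RNase A plus propidium iodide for 30 min. DNA content was measured by flow cytometry to give the cell-cycle phase distribution.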

[7] = system: HepG2; assay: Cell cycle arrest in human HepG2 cells assessed as accumulation at S phase at 2 uM after 72 hrs by propidium iodide staining based flow cytometric method (reference value: 25.78%); format: functional; outline: as §2
[8] = system: HepG2; assay: Cell cycle arrest in human HepG2 cells assessed as accumulation at G1 phase at 0.5 uM after 72 hrs by propidium iodide staining based flow cytometric method (reference value: 56.77%); format: functional; outline: as §2
[9] = system: H22; assay: Antitumor activity against […] H22 cells xenografted in ICR mouse assessed as tumor growth inhibition at 15 mg/kg, iv administered once daily for 21 days measured post last dose relative to control; format: functional; conditions: 504 h, read-out: TGI
[10] = system: L02; assay: Cytotoxicity against human LO2 cells after 72 hrs by MTT assay; format: cell-based; conditions: L02, 72 h; outline: as §1
[11] = system: HepG2; assay: Induction of apoptosis in human HepG2 cells assessed as live cells at 2 uM after 72 hrs by Annexin V-APC/7-AAD staining based flow cytometric method (reference value: 94.99%); format: functional
[12] = system: HepG2; assay: Induction of apoptosis in human HepG2 cells assessed as early apoptotic cells at 0.5 uM after 72 hrs by Annexin V-APC/7-AAD staining based flow cytometric method (reference value: 2.06%); format: functional
[13] = system: HepG2; assay: Cell cycle arrest in human HepG2 cells assessed as accumulation at S phase at 1 uM after 72 hrs by propidium iodide staining based flow cytometric method (reference value: 25.78%); format: functional; outline: as §2
[14] = system: HepG2; assay: Induction of apoptosis in human HepG2 cells assessed as necrotic cells at 2 uM after 72 hrs by Annexin V-APC/7-AAD staining based flow cytometric method (reference value: 2.44%); format: functional
[15] = system: HepG2; assay: Disruption of mitochondrial membrane potential in human HepG2 cells assessed as collapse of the mitochondrial membrane potential at 0.5 uM after 72 hrs by JC1 staining based flow cytometric method (reference value: 3.05%); format: functional
Outline: (§3)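 HepG2 cells were exposed to 0, 0.5, 1 or 2 μM for 72 h, washed in PBS, and resuspended in JC-1 incubation buffer at 37 °C for 15 min. The fractions of cells with healthy or collapsed mitochondrial membrane potential were determined by flow cytometry.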

[16] = system: H22; assay: Antitumor activity against […] H22 cells xenografted in ICR mouse assessed as tumor growth inhibition at 30 mg/kg, iv administered once daily for 21 days measured post last dose relative to control; format: functional; conditions: 504 h, read-out: TGI
[17] = system: H22; assay: Antitumor activity against […] H22 cells xenografted in ICR mouse assessed as tumor weight at 30 mg/kg, iv administered once daily for 21 days measured post last dose (reference value: 4.38 +/- 0.16 g); format: functional
[18] = system: HepG2; assay: Cell cycle arrest in human HepG2 cells assessed as accumulation at S phase at 0.5 uM after 72 hrs by propidium iodide staining based flow cytometric method (reference value: 25.78%); format: functional; outline: as §2
[19] = system: HepG2; assay: Cell cycle arrest in human HepG2 cells assessed as accumulation at G2 phase at 2 uM after 72 hrs by propidium iodide staining based flow cytometric method (reference value: 17.45%); format: functional; outline: as §2
[20] = system: HepG2; assay: Disruption of mitochondrial membrane potential in human HepG2 cells assessed as intact mitochondrial membrane at 0.5 uM after 72 hrs by JC1 staining based flow cytometric method (reference value: 96.94%); format: functional; outline: as §3
[21] = system: HepG2; assay: Induction of apoptosis in human HepG2 cells assessed as early apoptotic cells at 1 uM after 72 hrs by Annexin V-APC/7-AAD staining based flow cytometric method (reference value: 2.06%); format: functional
[22] = system: HepG2; assay: Cell cycle arrest in human HepG2 cells assessed as accumulation at G2 phase at 1 uM after 72 hrs by propidium iodide staining based flow cytometric method (reference value: 17.45%); format: functional; outline: as §2
[23] = system: HepG2; assay: Cytotoxicity against human HepG2 cells at 2 uM after 72 hrs by MTT assay; format: functional, cell-based
Outline: (§4)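 HepG2 cells were pretreated for 2 h with graded concentrations of carboxy-PTIO (an NO scavenger), or left unpretreated. They were then exposed to 2 μM compound for 72 h, and growth was assessed by MTT. Mean ± SD, n=3.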

[24] = system: Mus musculus; assay: Toxicity in ICR mouse xenografted with […] cells assessed as body weight at 30 mg/kg, iv administered once daily for 21 days measured post last dose (reference value: 26 +/- 0.6 g); format: organism-based; conditions: in vivo, 504 h
[25] = system: HepG2; assay: Induction of apoptosis in human HepG2 cells assessed as necrotic cells at 1 uM after 72 hrs by Annexin V-APC/7-AAD staining based flow cytometric method (reference value: 2.44%); format: functional
[26] = system: Mus musculus; assay: Toxicity in ICR mouse xenografted with […] cells assessed as body weight at 15 mg/kg, iv administered once daily for 21 days measured post last dose (reference value: 26 +/- 0.6 g); format: organism-based; conditions: in vivo, 504 h
[27] = system: HCT-116; assay: Cytotoxicity against human HCT116 cells after 72 hrs by MTT assay; format: functional, cell-based; conditions: HCT-116, 72 h; outline: as §1
[28] = system: HepG2; assay: Cytotoxicity against human HepG2 cells at 2 uM after 72 hrs in presence of NO scavenger PTIO by MTT assay; format: functional, cell-based; outline: as §4
[29] = system: HepG2; assay: Induction of apoptosis in human HepG2 cells assessed as necrotic cells at 0.5 uM after 72 hrs by Annexin V-APC/7-AAD staining based flow cytometric method (reference value: 2.44%); format: functional
[30] = system: HepG2; assay: Induction of apoptosis in human HepG2 cells assessed as live cells at 0.5 uM after 72 hrs by Annexin V-APC/7-AAD staining based flow cytometric method (reference value: 94.99%); format: functional
[31] = system: SMMC-7721; assay: Cytotoxicity against human SMMC7721 cells after 72 hrs by MTT assay; format: functional, cell-based; conditions: SMMC-7721, 72 h; outline: as §1
[32] = system: HepG2; assay: Disruption of mitochondrial membrane potential in human HepG2 cells assessed as intact mitochondrial membrane at 2 uM after 72 hrs by JC1 staining based flow cytometric method (reference value: 96.94%); format: functional; outline: as §3
[33] = system: HepG2; assay: Induction of apoptosis in human HepG2 cells after 72 hrs by Annexin V-APC/7-AAD staining based flow cytometric method; format: functional, cell-based
[34] = system: HepG2; assay: Induction of apoptosis in human HepG2 cells assessed as late apoptotic cells at 1 uM after 72 hrs by Annexin V-APC/7-AAD staining based flow cytometric method (reference value: 0.51%); format: functional
[35] = system: HepG2; assay: Induction of apoptosis in human HepG2 cells assessed as early apoptotic cells at 2 uM after 72 hrs by Annexin V-APC/7-AAD staining based flow cytometric method (reference value: 2.06%); format: functional
[36] = system: HepG2; assay: Cell cycle arrest in human HepG2 cells assessed as accumulation at G1 phase at 2 uM after 72 hrs by propidium iodide staining based flow cytometric method (reference value: 56.77%); format: functional; outline: as §2
[37] = system: HepG2; assay: Disruption of mitochondrial membrane potential in human HepG2 cells assessed as collapse of the mitochondrial membrane potential at 2 uM after 72 hrs by JC1 staining based flow cytometric method (reference value: 3.05%); format: functional; outline: as §3
[38] = system: HepG2; assay: Cell cycle arrest in human HepG2 cells assessed as accumulation at G2 phase at 0.5 uM after 72 hrs by propidium iodide staining based flow cytometric method (reference value: 17.45%); format: functional; outline: as §2
[39] = system: HepG2; assay: Disruption of mitochondrial membrane potential in human HepG2 cells assessed as intact mitochondrial membrane at 1 uM after 72 hrs by JC1 staining based flow cytometric method (reference value: 96.94%); format: functional; outline: as §3
[40] = system: H22; assay: Antitumor activity against […] H22 cells xenografted in ICR mouse assessed as tumor weight at 15 mg/kg, iv administered once daily for 21 days measured post last dose (reference value: 4.38 +/- 0.16 g); format: functional
[41] = system: HepG2; assay: Disruption of mitochondrial membrane potential in human HepG2 cells assessed as collapse of the mitochondrial membrane potential at 1 uM after 72 hrs by JC1 staining based flow cytometric method (reference value: 3.05%); format: functional; outline: as §3
[42] = system: HepG2; assay: Induction of apoptosis in human HepG2 cells assessed as live cells at 1 uM after 72 hrs by Annexin V-APC/7-AAD staining based flow cytometric method (reference value: 94.99%); format: functional

COc1ccc2cc3[n+](cc2c1OCCCCCCCCCCCCO[N+](=O)[O-])CCc1cc2c(cc1-3)OCO2
IC50 [1]: 2.52 µM
Activity [2]: Active

COc1ccc2cc3[n+](cc2c1OCCCCCO[N+](=O)[O-])CCc1cc2c(cc1-3)OCO2
IC50 [1]: 12.4 µM

COc1cc2c(cc1OC)-c1c(Br)c3ccc(OC)c(OCCCCCCCCO[N+](=O)[O-])c3c[n+]1CC2.[Br-]
IC50 [3]: 1.26 µM
Activity [4]: 2.39%
Activity [5]: 10.01%
Activity [6]: 47.33%
Activity [7]: 24.23%
Activity [8]: 51.14%
inhibition in vivo at 15 mg/kg [9]: 45.9%
IC50 [1]: 1.36 µM
IC50 [10]: 28.9 µM
Activity [11]: 44.44%
Activity [12]: 11.02%
Activity [13]: 23.1%
Activity [14]: 4.43%
Activity [15]: 12.1%
inhibition in vivo at 30 mg/kg [16]: 62.5%
Activity [17]: 1.64 g
Activity [18]: 25.49%
Activity [19]: 41.45%
Activity [20]: 87.9%
Activity [21]: 22.97%
Activity [22]: 29.57%
Activity [23]: Active
Activity [24]: 25.2 g
Activity [25]: 4.32%
Activity [26]: 25.4 g
IC50 [27]: 2.29 µM
Activity [28]: inactive
Activity [29]: 1.49%
Activity [30]: 85.1%
IC50 [31]: 1.21 µM
Activity [32]: 59.5%
Activity [33]: Dose-dependent effect
Activity [34]: 9.11%
Activity [35]: 41.13%
Activity [36]: 34.32%
Activity [37]: 40.5%
Activity [38]: 23.38%
Activity [39]: 74.5%
Activity [40]: 2.37 g
Activity [2]: Active
Activity [41]: 25.5%
Activity [42]: 63.61%

COc1ccc2c(c1OCCCCCCCCO[N+](=O)[O-])CN1CCc3cc4c(cc3C1C2)OCO4 (centres undefined)
IC50 [1]: > 100 µM

COc1cc2c(cc1OC)-c1cc3ccc(OC)c(OC)c3c[n+]1CC2.[Cl-] [PALMATINE CHLORIDE]
IC50 [3]: > 100 µM
IC50 [1]: > 100 µM
IC50 [10]: > 100 µM
inhibition in vivo at 30 mg/kg [16]: 41.6%
Activity [24]: 25.5 g
IC50 [27]: > 100 µM
IC50 [31]: > 100 µM

COc1ccc2cc3[n+](cc2c1OCCCCCCO[N+](=O)[O-])CCc1cc2c(cc1-3)OCO2
IC50 [1]: 8.51 µM

COc1cc2c(cc1OC)-c1cc3ccc(OC)c(OCCCCCCCCO[N+](=O)[O-])c3c[n+]1CC2
IC50 [1]: 3.91 µM
Activity [2]: Active

COc1ccc2cc3[n+](cc2c1OC)CCc1cc2c(cc1-3)OCO2 [BERBERINE CHLORIDE]
IC50 [3]: 27.4 µM
IC50 [1]: 49 µM
IC50 [10]: 71.5 µM
IC50 [27]: 40 µM
IC50 [31]: 25.9 µM

COc1cc2c(cc1OC)-c1c(Br)c3ccc(OC)c(OCCCCCCCCCCCCO[N+](=O)[O-])c3c[n+]1CC2
IC50 [1]: 1.98 µM

COc1cc2c(cc1OC)-c1c(Br)c3ccc(OC)c(OCCCCCCCCCCO[N+](=O)[O-])c3c[n+]1CC2
IC50 [1]: 3.01 µM

COc1ccc2cc3[n+](cc2c1OC(=O)CCCCCCCCCO[N+](=O)[O-])CCc1cc2c(cc1-3)OCO2
IC50 [1]: > 100 µM
